Key:
[1] = Chemical stability of compound in PBS at pH 7.4 incubated for 24 hrs under UV 254 nm stress condition by HPLC/UV/DAD analysis; assay type: physicochemical; settings: read-out: Stability
[2] = Metabolic stability in human liver microsome assessed as apparent decay constant at 5 uM in presence of NADPH incubated up to 60 mins by HPLC analysis; assay type: ADME; settings: microsomes, 1 h
How it was run: (§1)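 Compound in MeCN was incubated at 5 µM and 37 °C in 100 mM phosphate buffer pH 7.4 with 0.5 mg/mL human or mouse liver microsomal protein. Reactions were started with an NADPH-regenerating system (2 mM NADPH, glucose-6-phosphate, G6PDH, MgCl2) and stopped with MeCN over 0–60 min. Remaining compound was measured by HPLC-UV at 254 nm, in triplicate, with first-order decay fitting.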

[3] = Metabolic stability in human liver microsome assessed as intrinsic clearance at 5 uM measured per mg protein in presence of NADPH incubated up to 60 mins by HPLC analysis; assay type: ADME; settings: microsomes, 1 h; how it was run: as §1
[4] = Metabolic stability in mouse liver microsome assessed as apparent decay constant at 5 uM in presence of NADPH incubated up to 60 mins by HPLC analysis; assay type: ADME; settings: liver microsomes; how it was run: as §1
[5] = Metabolic stability in rat liver microsome assessed as apparent decay constant at 5 uM in presence of NADPH incubated up to 60 mins by HPLC analysis; assay type: ADME; settings: liver microsomes
How it was run: (§2)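 Compound (in MeCN) at 5 μM incubated at 37 °C in 100 mM phosphate buffer pH 7.4 with 0.5 mg/mL liver microsomal protein (rat, mouse or human). CYP reactions started with NADPH-generating system (2 mM NADPH, glucose-6-phosphate, G6P dehydrogenase, MgCl2). Stopped with MeCN at intervals over 0–60 min. Remaining parent quantified by HPLC-UV at 254 nm. Ln % recovery vs time fitted to first-order decay. Triplicate incubations.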

[6] = Toxicity in zebrafish AB embryos assessed as changes in dead and live embryos at 25 to 75 uM measured after 24 hrs; settings: Danio rerio, in vivo
[7] = Chemical stability of compound in PBS at pH 7.4 measured after 24 hrs by HPLC/UV/DAD analysis; assay type: physicochemical; settings: read-out: Stability
How it was run: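 DMSO stock (10 mM) was diluted to 250 µM (2.5% DMSO) in 50 mM PBS, pH 7.4, and kept 24 h at 25 °C with shaking. Peak area at 24 h versus T0 was measured by HPLC/UV/DAD at 254 nm, in triplicate. Stress tests used a methanol solution heated at 40 °C for 24 h, or 24 h under UV 254 nm.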

[8] = Metabolic stability in rat liver microsome assessed as intrinsic clearance at 5 uM measured per mg protein in presence of NADPH incubated up to 60 mins by HPLC analysis; assay type: ADME; settings: microsomes, 1 h; how it was run: as §2
[9] = Chemical stability of compound in PBS at pH 7.4 incubated for 24 hrs at 40 degreeC by HPLC/UV/DAD analysis; assay type: physicochemical; settings: read-out: Stability
[10] = Metabolic stability in mouse liver microsome assessed as intrinsic clearance at 5 uM measured per mg protein in presence of NADPH incubated up to 60 mins by HPLC analysis; assay type: ADME; settings: microsomes, 1 h; how it was run: as §2
[11] = Metabolic stability in mouse liver microsome assessed as half life at 5 uM in presence of NADPH incubated up to 60 mins by HPLC analysis; assay type: ADME; settings: liver microsomes; how it was run: as §1
[12] = Metabolic stability in rat liver microsome assessed as half life at 5 uM in presence of NADPH incubated up to 60 mins by HPLC analysis; assay type: ADME; settings: liver microsomes; how it was run: as §2
[13] = Cardiotoxicity in Langendorff-perfused Wistar rat heart assessed as effect on QTc interval time at 10 uM by ECG analysis (reference value: 66.4+/-1.3 milliseconds); assay type: toxicity, tissue-based
[14] = Cardiotoxicity in Langendorff-perfused Wistar rat heart assessed as effect on QRS interval time at 0.1 uM by ECG analysis (reference value: 13.3+/-0.6 milliseconds); assay type: toxicity, tissue-based
[15] = Cardiotoxicity in Langendorff-perfused Wistar rat heart assessed as effect on PQ interval time at 1 uM by ECG analysis (reference value: 45.4+/-3.9 milliseconds); assay type: toxicity, tissue-based
[16] = Cardiotoxicity in Langendorff-perfused Wistar rat heart assessed as effect on QRS interval time at 0.01 uM by ECG analysis (reference value: 13.3+/-0.6 milliseconds); assay type: toxicity, tissue-based
[17] = Cardiotoxicity in Langendorff-perfused Wistar rat heart assessed as effect on HR at 0.01 uM by ECG analysis (reference value: 252.3 +/-10.1 bpm); assay type: toxicity, tissue-based
[18] = Cardiotoxicity in Langendorff-perfused Wistar rat heart assessed as effect on HR at 1 uM by ECG analysis (reference value: 252.3 +/-10.1 bpm); assay type: toxicity, tissue-based
[19] = Cardiotoxicity in Langendorff-perfused Wistar rat heart assessed as effect on QT interval time at 1 uM by ECG analysis (reference value: 66.1+/-1.1 milliseconds); assay type: toxicity, tissue-based
[20] = system: B cell; experiment: Cytotoxicity against patient derived human B cells; assay type: toxicity, cell-based
[21] = Cardiotoxicity in Langendorff-perfused Wistar rat heart assessed as effect on QT interval time at 0.01 uM by ECG analysis (reference value: 66.1+/-1.1 milliseconds); assay type: toxicity, tissue-based
[22] = Cardiotoxicity in Langendorff-perfused Wistar rat heart assessed as effect on RR time at 0.01 uM by ECG analysis (reference value: 239.5+/-9.2 milliseconds); assay type: toxicity, tissue-based
[23] = Cardiotoxicity in Langendorff-perfused Wistar rat heart assessed as effect on PQ interval time at 10 uM by ECG analysis (reference value: 45.4+/-3.9 milliseconds); assay type: toxicity, tissue-based
[24] = Cardiotoxicity in Langendorff-perfused Wistar rat heart assessed as effect on QTc interval time at 1 uM by ECG analysis (reference value: 66.4+/-1.3 milliseconds); assay type: toxicity, tissue-based
[25] = Cardiotoxicity in Langendorff-perfused Wistar rat heart assessed as effect on QTc interval time at 0.01 uM by ECG analysis (reference value: 66.4+/-1.3 milliseconds); assay type: toxicity, tissue-based
[26] = Cardiotoxicity in Langendorff-perfused Wistar rat heart assessed as effect on RR time at 0.1 uM by ECG analysis (reference value: 239.5+/-9.2 milliseconds); assay type: toxicity, tissue-based
[27] = Cardiotoxicity in Langendorff-perfused Wistar rat heart assessed as effect on QT interval time at 0.1 uM by ECG analysis (reference value: 66.1+/-1.1 milliseconds); assay type: toxicity, tissue-based
[28] = Cardiotoxicity in Langendorff-perfused Wistar rat heart assessed as effect on QRS interval time at 10 uM by ECG analysis (reference value: 13.3+/-0.6 milliseconds); assay type: toxicity, tissue-based
[29] = Cardiotoxicity in Langendorff-perfused Wistar rat heart assessed as effect on RR time at 1 uM by ECG analysis (reference value: 239.5+/-9.2 milliseconds); assay type: toxicity, tissue-based
[30] = Cardiotoxicity in Langendorff-perfused Wistar rat heart assessed as effect on HR at 10 uM by ECG analysis (reference value: 252.3 +/-10.1 bpm); assay type: toxicity, tissue-based
[31] = Cardiotoxicity in Langendorff-perfused Wistar rat heart assessed as effect on HR at 0.1 uM by ECG analysis (reference value: 252.3 +/-10.1 bpm); assay type: toxicity, tissue-based

O=C(NO)c1ccc(CNC(=O)N2CCC(N3C(=O)[C@H](c4ccccc4)[C@H]3c3ccccc3)CC2)cc1 (racemic)
remaining at 24 h [1]: 100% | K [2]: 0.0129 min⁻¹ | CLH [3]: 32.28 µL/min | k el at 1 h, 5 µM [4]: 0.000182 s⁻¹ | k el at 1 h, 5 µM [5]: 0.000135 s⁻¹ | Activity [6]: Non-Toxic | remaining at 24 h [7]: 73% | CLH [8]: 8.43 µL/min | remaining at 24 h [9]: 100% | CLH [10]: 35.38 µL/min | half-life at 5 µM [11]: 1.07 h | half-life at 5 µM [12]: 1.43 h

O=C(NO)c1ccc(CNC(=O)N2CCC(N3CC(c4ccccc4)(c4ccccc4)C3=O)CC2)cc1
remaining at 24 h [1]: 100% | Time [13]: 68.6 ms | K [2]: 0.0362 min⁻¹ | Time [14]: 13.1 ms | Time [15]: 46.2 ms | CLH [3]: 90.5 µL/min | Time [16]: 12.8 ms | Activity [17]: 251.2 bpm | Activity [18]: 252 bpm | k el at 1 h, 5 µM [4]: 0.000173 s⁻¹ | k el at 1 h, 5 µM [5]: 0.000118 s⁻¹ | Time [19]: 68.1 ms | Activity [20]: Non-Toxic | Activity [6]: Non-Toxic | Time [21]: 66.7 ms | Time [22]: 239.8 ms | remaining at 24 h [7]: 75% | CLH [8]: 7.39 µL/min | Time [23]: 47.5 ms | Time [24]: 68.9 ms | Time [25]: 66.9 ms | Time [26]: 233.1 ms | Time [27]: 66.1 ms | Time [28]: 13.9 ms | remaining at 24 h [9]: 94% | CLH [10]: 33.63 µL/min | Time [29]: 237.2 ms | Activity [30]: 248.4 bpm | half-life at 5 µM [11]: 1.12 h | Activity [31]: 258.4 bpm | half-life at 5 µM [12]: 1.63 h

From ChEMBL document CHEMBL5113395, “Azetidin-2-one-based small molecules as dual hHDAC6/HDAC8 inhibitors: Investigation of their mechanism of action and impact of dual inhibition profile on cell viability” (Eur J Med Chem, 2022)
